Bioassay records (PubChem BioAssay)
An excerpt weighted towards active compounds, which were near 5.7% of everything screened.
Mdm2-MdmX inh: inhibitors of human Mdm2/MdmX interaction; O15151+Q00987; 330,000 tested, 3% active; SaOS-2 split-luciferase Mdm2/MdmX complementation, luminescence; AID 485346; inhibition, % at 8 µM;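 active means inhibition of at least 50% at 8 µM in the primary screen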
Target sequence (O15151 whole entry, looked up): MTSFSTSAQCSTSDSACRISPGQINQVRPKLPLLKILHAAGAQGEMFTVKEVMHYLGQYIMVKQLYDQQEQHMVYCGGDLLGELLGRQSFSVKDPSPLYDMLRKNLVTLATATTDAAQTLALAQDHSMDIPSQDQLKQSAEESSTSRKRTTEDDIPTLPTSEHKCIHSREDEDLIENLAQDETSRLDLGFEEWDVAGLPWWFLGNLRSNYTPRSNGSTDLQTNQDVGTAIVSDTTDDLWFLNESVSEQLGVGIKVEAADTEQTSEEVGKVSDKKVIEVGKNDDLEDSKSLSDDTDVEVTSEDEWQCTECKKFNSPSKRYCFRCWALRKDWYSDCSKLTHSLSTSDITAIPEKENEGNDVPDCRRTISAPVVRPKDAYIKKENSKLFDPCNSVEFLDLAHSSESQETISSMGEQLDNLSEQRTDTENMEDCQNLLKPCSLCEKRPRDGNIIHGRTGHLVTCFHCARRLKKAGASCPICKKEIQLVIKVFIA
Target sequence (Q00987 whole entry, looked up): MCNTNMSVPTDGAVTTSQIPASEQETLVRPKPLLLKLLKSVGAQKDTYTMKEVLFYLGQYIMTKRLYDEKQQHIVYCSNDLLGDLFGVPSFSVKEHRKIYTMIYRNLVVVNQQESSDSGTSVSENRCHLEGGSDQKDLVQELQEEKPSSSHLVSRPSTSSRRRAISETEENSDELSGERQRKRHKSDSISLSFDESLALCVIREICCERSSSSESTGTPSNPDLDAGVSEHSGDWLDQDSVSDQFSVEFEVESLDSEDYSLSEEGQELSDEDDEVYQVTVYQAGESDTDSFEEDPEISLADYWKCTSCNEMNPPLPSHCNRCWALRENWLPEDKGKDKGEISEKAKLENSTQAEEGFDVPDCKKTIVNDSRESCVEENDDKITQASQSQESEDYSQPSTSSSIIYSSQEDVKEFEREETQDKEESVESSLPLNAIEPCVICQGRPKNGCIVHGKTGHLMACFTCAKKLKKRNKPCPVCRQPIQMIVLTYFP
SKKanGAS inh: SKKanGAS growth inhibition. inhibition, % at 7.5 µM. S. pyogenes SKKanGAS, kanamycin growth, BacTiter-Glo, 6 h. AID 1662. 300,000 tested, 1.3% active;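 active means mean replicate score, as percent of positive control median, at least 50; inconclusive means mean below 50 but one replicate at or above 50; inactive means mean and every replicate below 50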;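 further: strain carries kanamycin resistance gene driven by streptokinase promoter and grows in 40 µg/ml kanamycin; loss of luminescence reflects streptokinase promoter inhibition or plain growth inhibition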
Calb FLC: affects C. albicans growth with fluconazole. C. albicans CaCi-2 (fluconazole-resistant clinical isolate) + fluconazole, Alamar Blue growth, 48 h. growth inhibition, % (no concentration beside the values). 300,000 tested, 0.57% active;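 active means growth inhibition above about 58% in most replicates, limit read from the data, passing the limit was not always enough; inconclusive means exactly half the replicates above a set limit; inactive means most replicates below a set limit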;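 further: all wells also contain fluconazole at 8 µg/ml as a sub-toxic cotreatment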
Beta cell apopt: blocks beta cell apoptosis | 300,000 tested, 0.8% active | INS-1E cytokine-induced death, ATP luminescence, 48 h; percent of positive-control rescue, neutral wells zero | protection from apoptosis, % (test concentration not listed);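 active means Every replicate reaches about 75%, or at least half do and their mean reaches it too, limit read from the data; inconclusive means At least half of replicates reach the limit but their mean does not; inactive means Under half of replicates reach the limit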;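 further: higher means more ATP so stronger rescue from cytokine killing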
T cruzi repl: T. cruzi replication inhibition | T. cruzi beta-gal in NIH3T3, luminescence, 90 h | inhibition, % (no concentration beside the values) | 300,000 tested, 1.4% active;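 active means mean inhibition across valid replicates above about 55%, limit read from the data; inconclusive means mean below that limit but half or more replicates reach it; inactive means mean below it, under half of replicates reach it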;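 further: signal also drops with host cell toxicity which is not excluded here; higher percent means less beta-gal luminescence so fewer parasites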
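Assay system: NIH/3T3 host cells with β-galactosidase reporter T. cruzi; input: 5,000 host fibroblasts per well; compound: single 50 nL compound addition per well in DMSO; timing: ≥90 h infection period, 3 h prior cell attachment; measured by: GalScreen β-gal luminescence, detergent lysis, 60 min; evaluation: percent inhibition of parasite-derived β-gal signal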
CSC inhib: blocks cancer stem cells; 300,000 tested, 1.1% active; AID 2717; cancer stem cell-like cells viability, luminescence; inhibition, % at 7.5 µM; in the data active means inhibition above about 75%; inconclusive means no clear call, values can overlap the other calls; tested in HMLE shEcad cells
Hits are given with their value; 0 = inactive; ? = inconclusive; - = no result shown.

SMILES	Mdm2-MdmX inh	SKKanGAS inh	Calb FLC	Beta cell apopt	T cruzi repl	CSC inhib
Cc1c(NC(=O)CSC2=C(C#N)C(c3ccccc3F)CC(=O)N2)c(=O)n(-c2ccccc2)n1C (stereo not given)	0	96.5	0	0	0	0
Cc1cc(C(=O)N/N=C/c2cc(Br)c(Br)o2)n[nH]1	0	0	0	0	0	-
CNC(CC(=O)c1ccc([N+](=O)[O-])cc1)C(Cl)(Cl)Cl (stereo not given)	-	-	-	0	-	76
CC(C)(C)c1nnc(N/N=C/c2cc(Br)ccc2O)n(N)c1=O	-	78	0	95	0	112
O=C(Nc1cccc(S(=O)(=O)NC2=NCCC2)c1)c1cc(=O)[nH]c2ccccc12	0	-	-	0	-	-
CC(C)Cc1csc(NC(=O)c2ccc(F)cc2)c1C(=O)O	0	0	0	0	0	121
O=C1CCC(C(=O)N2CCCCO2)CN1Cc1ccc(Cl)cc1 (stereo not given)	0	0	0	0	0	0
C[C@H]1COc2c(N3CCN(C)CC3)c(F)cc3c(=O)c(C(=O)O)cn1c23	0	107	0	0	0	0
COc1cc(C)ccc1NC(=O)Cc1csc(NC(=O)Nc2ccccc2OC)n1	0	56	0	0	0	0
CN(C)c1cccc(C(=O)NCC(c2ccco2)N(C)C)c1 (stereo not given)	0	0	0	0	0	-
CC(=O)Nc1ccc(Oc2nc(-c3ccccn3)nc3ccccc23)cc1	0	0	0	0	0	0
CC(=O)O[C@H]1C[C@@]2(O)[C@@H](OC(=O)c3ccccc3)C3[C@@](C)([C@@H](O)C[C@H]4OC[C@@]34OC(C)=O)[C@@H](O)[C@H](OC(C)=O)C(=C1C)C2(C)C (stereo not given in full)	0	0	0	-	0	0
c1ccc(-c2nnc(NC3=NCCC3)o2)cc1	0	0	0	0	0	0
C/C(=N/NC(=O)c1ccco1)c1ccc(Br)s1	0	0	0	0	0	0
O=C(CN1CC[n+]2c(-c3cccs3)csc21)c1ccc(-c2ccccc2)cc1	0	0	0	111	0	0
COc1ccc(-c2nc(-c3ccccc3)c(-c3cc([N+](=O)[O-])ccc3C)[nH]2)cc1OC	0	0	?	0	0	0
O=C(CCc1ccccc1)Nc1nnc(-c2ccc3c(c2)OCCO3)o1	0	0	0	0	0	0
C=CCN(C(=O)Nc1ccc(OC)cc1)c1nnc(-c2ccncc2)s1	0	0	0	0	0	0
O=C(Nc1nccs1)c1ccc(-c2ccc(F)c(Cl)c2)o1	0	75.3	0	0	0	0
CN(C)c1nc(-c2ccccc2)ncc1S(=O)(=O)c1ccccc1	0	0	0	0	0	0
Cc1ccc2c(c1)c1n[nH]c(=S)nc1n2CCc1ccccc1	0	0	0	0	68.6	0
O=C(O)c1cc(-c2ccc(Cl)cc2)n(-c2ccc(F)cc2)n1	0	0	0	0	0	0
Cc1cc(C)c2nc(SCC#N)cc(C)c2c1	0	0	0	-	0	-
O=S(=O)(NCC(c1cccnc1)N1CCN(c2ccc(F)cc2)CC1)c1cc(F)ccc1F (stereo not given)	0	0	0	0	58	0
CN(C)S(=O)(=O)c1ccc(Cl)c(C(=O)Nc2nc3ccccc3[nH]2)c1	0	0	0	0	0	0
SMILES	Mdm2-MdmX inh	SKKanGAS inh	Calb FLC	Beta cell apopt	T cruzi repl	CSC inhib
O=C1/C(=C\c2ccc(O)cc2)SC(=S)N1Cc1ccccc1	0	0	0	0	0	0
CCN1C(=O)[C@@H]2[C@@H](c3ccc(SC4CCCCC4)cc3)N3CCC[C@@]3(C(=O)OC)[C@@H]2C1=O	0	0	0	0	0	0
CCOC(=O)c1ccc(Oc2nc(NC(C)(C)C)nc(N(C)C)n2)cc1	0	0	91	0	0	0
Cc1cnc(C(=O)OCc2cc(=O)n3c(C)cccc3n2)cn1	0	-	-	0	-	0
Cc1[nH]n(-c2ccccc2)c(=O)c1N=Nc1nccs1	0	94	0	0	0	0
CC(C)OC(=O)n1c(=S)oc2ccccc21	0	0	0	0	0	0
CC(C)N(C(=O)CN1CCC(c2nc3ccccc3[nH]2)CC1)C(C)C	0	0	0	-	0	0
CSc1cccc(CN2CCCC(CO)(Cc3cccc(Cl)c3)C2)c1 (stereo not given)	0	0	0	0	62.0	0
C=CCN(C(=O)CCc1ccccc1OC)c1nc(-c2ccc(S(C)(=O)=O)cc2)cs1	0	0	0	-	66.2	0
COc1ccc(-n2nc(C(=O)NCC(=O)NCCC3=CCCCC3)c3ccccc3c2=O)c(OC)c1	0	0	96.7	0	0	0
CCNC(=O)COC(=O)c1cc(C)n(-c2ccccc2)c1C	0	0	0	0	0	0
COc1ccc(C(=O)NCC2(c3ccccc3)CCCC2)c(OC)c1	0	0	0	0	0	83
O=C(NCc1ccccc1)c1sc(=S)n2c1[nH]c(=O)c1ccccc12	0	0	87	0	0	0
Cc1ccc(NC(=O)c2cc(-c3ccccc3)n[nH]2)cc1	0	0	0	0	0	0
CCCC1=NN2C(=N)/C(=C\c3ccc(OCCOc4ccc(NC(C)=O)cc4)c(OC)c3)C(=O)N=C2S1	0	0	0	0	0	0
COc1ccc(O)c(C(=O)c2cc(SCC(=O)O)c3nc4sc5c(c4c(=O)n3c2)CCCC5)c1	0	51.5	0	0	0	0
CC(=O)c1cccc(Nc2cc(C)nc3c(C)cc(C)cc23)c1	0	0	0	0	55.6	0
O=C(COC(=O)CC1CC2CCC1C2)NCc1ccc(F)cc1 (stereo not given)	0	-	-	0	-	-
Cc1nc2ccccc2c(=O)n1/N=C/c1ccc2ccccc2c1O	0	55	0	115	0	0
COc1ccc(CN2C(=NC(=O)C3CCCO3)SC3CS(=O)(=O)CC32)cc1OC (stereo not given)	0	0	0	0	0	0
Cc1ccc(-c2cc(-c3ccccc3)nc(N(C)N)n2)cc1	0	67.9	0	0	0	0
Cc1cc(OCCOCCN2CCCC2)ccc1C(C)C	0	0	0	0	57	0
Cc1c(Cl)cccc1NC(=O)CSc1nc2ncc(Cl)cc2[nH]1	0	0	0	0	0	0
O=C(CN1CCN(c2cccc(Cl)c2)CC1)NC1CCCc2ccccc21 (stereo not given)	0	0	0	0	0	0
COc1ccccc1C(C#N)c1cccc(Cl)n1 (stereo not given)	0	0	0	0	0	0
CC(=O)Nc1ccc(S(=O)(=O)NC2=C(N3CCN(c4ccc(F)cc4)CC3)C(=O)c3ccccc3C2=O)cc1	0	0	0	85	0	0
c1ccc(CSc2nnc(-c3cccs3)n2Cc2ccco2)cc1	0	0	121	0	0	0
O=C(Nc1ccncc1)c1ccc(-c2ccccc2)cc1	0	0	0	0	57.7	0
N#Cc1ccccc1NC(=O)C1SC(=Nc2ccccc2)C(C(=O)Nc2ccc(Cl)cc2)=C1N (stereo not given)	0	0	0	0	0	0
COc1ccc(C(Nc2cc(C)ccn2)c2ccc3ccc(C)nc3c2O)cc1 (stereo not given)	0	61.3	0	0	59.0	0
